DENV2 CPE rescue – protects cells from dengue virus 2 cytopathic effect | DENV2-infected cells, cytopathic effect rescue, plate reader | CPE inhibition, % at 9.99 µM | 1.7% of 350,000 active; in the data active means CPE inhibition above about 20%, passing the limit was not always enough; inconclusive means no clear call, values can overlap the other calls; tested in BHK-21 cells;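 further: 0% = median of neutral control wells and 100% = median of positive control wells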
E-selectin induc – induces E-selectin expression in human endothelial cells; AID 686992; activation, % at 7.58 µM; HUVEC E-selectin immunofluorescence imaging; normalized: neutral wells 0, TNF-alpha wells 100; 0.37% of 260,000 active;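 active means mean E-selectin-positive cell signal at least 10% of the positive control, reached in at least 60% of replicates, without over 20% cell loss; inconclusive means no rule given, readout overlaps actives, possibly toxicity-flagged; inactive means the rest, including those meeting only one limit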
Target sequence (P16581 whole entry, looked up): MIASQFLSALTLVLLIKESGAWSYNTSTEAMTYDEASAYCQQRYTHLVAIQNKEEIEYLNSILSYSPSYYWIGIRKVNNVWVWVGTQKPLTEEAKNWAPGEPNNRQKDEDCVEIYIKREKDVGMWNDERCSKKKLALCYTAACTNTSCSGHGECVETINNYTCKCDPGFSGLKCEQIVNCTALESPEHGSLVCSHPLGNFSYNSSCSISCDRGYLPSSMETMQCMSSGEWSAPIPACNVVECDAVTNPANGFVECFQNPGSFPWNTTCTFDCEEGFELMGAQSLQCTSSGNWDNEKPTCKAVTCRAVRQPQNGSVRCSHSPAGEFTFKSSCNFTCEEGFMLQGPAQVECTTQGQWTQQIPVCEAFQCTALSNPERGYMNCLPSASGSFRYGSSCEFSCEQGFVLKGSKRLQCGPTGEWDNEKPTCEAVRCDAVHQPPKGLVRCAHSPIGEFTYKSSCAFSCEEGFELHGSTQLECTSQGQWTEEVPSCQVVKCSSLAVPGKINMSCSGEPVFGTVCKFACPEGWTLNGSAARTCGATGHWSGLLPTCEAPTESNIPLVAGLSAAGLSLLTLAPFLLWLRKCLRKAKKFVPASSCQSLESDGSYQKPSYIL
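material = human umbilical vein endothelial cells (HUVEC), E-selectin induction | quantity = 3,000 cells/well | medium = EGM-2 growth medium on 0.1% gelatin-coated wells | technique = immunofluorescence imaging | read-out basis = % PE-positive cells | control set = TNF-alpha positive control, DMSO neutral control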
SIRT5 inh – inhibitors of human sirtuin-5 desuccinylase | Q9NXA8 | Purified SirT5, succinyl-peptide AMC, trypsin-coupled fluorescence | inhibition, % at 15 µM | 1.1% of 330,000 active | AID 652115; in the data active means inhibition above about 15%; inconclusive means no clear call, values can overlap the other calls
Active calls of the source: *; ? = inconclusive; / = no result shown; ! = not confirmed by another sample. The list is not random: actives were taken first. Their share in the collection is about 2.8%.

SMILES	DENV2 CPE rescue	E-selectin induc	SIRT5 inh
C[C@@H]1CN([C@H](C)CO)S(=O)(=O)c2ccc(C3=CCCCC3)cc2O[C@@H]1CN(C)C(=O)Cc1ccncc1	3	1	5
Cc1ccc(S(=O)(=O)N(CC(=O)O)Cc2ccco2)cc1	28*	/	-1
O=C1C=C(c2cccc(Br)c2)C[C@@H](c2ccc(Cl)cc2)C1	32*	0	/
COc1ccccc1C#Cc1cnc2c(c1)C(=O)N([C@H](C)CO)C[C@@H](C)[C@H](CN(C)C(=O)c1ccc3c(c1)OCO3)O2	-2	1	2
C=CCN1CCCc2c(-c3ccc(OCCO)cc3)noc2-c2cc(OC)c(OC)cc2CC1	15	/	0
CC1=NCCN1CCNC(=O)Nc1ccc(F)cc1	-4	/	17*
CCOC(=O)[C@H]1[C@H]2COc3ccc(OC)cc3[C@@H]2N2C(=O)CN(Cc3ccco3)C(=O)[C@@]12C	-9	0	/
CNC[C@H]1OCCCC[C@H](C)Oc2ccc(NS(=O)(=O)c3c(C)noc3C)cc2C(=O)N([C@@H](C)CO)C[C@@H]1C	-9	0	/
CCC1CCCCN1CCCNC(=O)c1c(O)nc2ccccn2c1=O (stereo unspecified)	-2	/	32*
CCNC(=O)C[C@@H]1CC[C@H]2[C@H](COc3ccc(NC(=O)Nc4ccccc4OC)cc3C(=O)N2C)O1	-1	0	5
COc1cccc(N/N=C(\C#N)S(=O)(=O)C(C)(C)C)c1	-1	-1	18*
OCc1cn(-c2ccccc2)nc1-c1ccc(Br)cc1	48*	0	-1
Cc1ccccc1S(=O)(=O)N1CCCCN2[C@H](CO)[C@@H](c3ccc(-c4ccccc4)cc3)[C@H]2C1	-2	/	19*
C[C@@H](NC(=O)C[C@H]1CC[C@@H]2[C@H](COC[C@H](O)CN2C(=O)Nc2cccc(F)c2)O1)c1ccccc1	-2	0	-5
COc1ccccc1CNC(=O)C[C@@H]1CC[C@@H]2[C@H](COC[C@H](O)CN2C(=O)Nc2ccc(C(F)(F)F)cc2)O1	-20	0	0
O=c1[nH]c(Cc2ccc(F)cc2)nc2scc(-c3ccc(F)cc3)c12	12	3	21*
C[C@H](CO)N1C[C@H](C)[C@H](CN(C)C(=O)CC2CC2)Oc2cc(C#CC(C)(C)O)ccc2S1(=O)=O	10	0	18*
COc1ccc(S(=O)(=O)N(C)C[C@@H]2OCCCC[C@H](C)Oc3ccc(NC(=O)Nc4ccc(F)cc4)cc3C(=O)N([C@H](C)CO)C[C@@H]2C)cc1	-3	0	15
N#C[C@@H]1[C@@H](c2ccccc2C2=CCCCC2)[C@H](CO)N1C(=O)NC1CCCC1	73*	0	7
O=C1[C@H](Cc2ccccc2)NCC=CC[C@H](c2ccc(Cl)cc2)N1Cc1ccccc1	25*	0	/
N#C[C@H]1[C@@H](c2ccccc2C2=CCCCC2)[C@H](CO)N1S(=O)(=O)c1ccccc1	-8	0	/
Cc1ccc(S(=O)(=O)Nc2ccc3c(c2)C(=O)N([C@H](C)CO)C[C@@H](C)[C@H](CN(C)S(=O)(=O)c2ccccc2)OCCCC[C@@H](C)O3)cc1	3	0	9
Cc1cccc(S(=O)(=O)N2C[C@@H]3[C@H](c4ccccc42)[C@@H](CO)N3CC2CCCC2)c1	-14	0	15
O=C(NC1CCCC1)N1CCCCN2[C@H](CO)[C@@H](c3ccc(/C=C/c4ccccc4)cc3)[C@@H]2C1	-25	19	1
Cc1cc(NC(=O)c2noc3c2CCc2ccccc2-3)no1	3	0	-5
SMILES	DENV2 CPE rescue	E-selectin induc	SIRT5 inh
COc1ccc2c3c([nH]c2c1)[C@@H](CO)N(Cc1nccs1)CC31CN(C(=O)C2CCCC2)C1	29*	0	4
CS(=O)(=O)Nc1ccc2c(c1)[C@@H]1C[C@@H](CC(=O)NCc3ccccc3)O[C@@H](CO)[C@@H]1O2	/	0	1
COc1ccc(C(=O)N2CC3(CC(c4cccc(NC(=O)COc5ccc(Cl)cc5)c4)=NO3)C[C@@H]2C(N)=O)cc1 (stereo partly specified)	0	0	-4
COCCNC(=O)[C@@]1(C)C=C[C@@H](Cc2ccccc2)N1C(=O)c1ccccc1	-15	0	0
C[C@@H]1CCCCO[C@@H](CN(C)C(=O)CCCN(C)C)[C@@H](C)CN([C@@H](C)CO)C(=O)c2cc(NC(=O)CCCN(C)C)ccc2O1	-1	/	-2
CC(=O)Nc1ccc(CNc2nc(NC(C)C)nc3cc(-c4ccccc4)sc23)cc1	10	33*	0
COc1ccccc1CN(C)C[C@@H]1OCc2cnnn2CCCC(=O)N([C@H](C)CO)C[C@@H]1C	4	0	-1
N#C[C@H]1[C@@H](c2ccccc2)[C@H](CO)N1C(=O)CCN1CCCCC1	-2	0	-1
CC1C(=O)N(Cc2cn(CCC3OCCO3)nn2)CCS(=O)(=O)N1Cc1ccc(-c2cccc(N(C)C)c2)cc1 (stereo unspecified)	21*	1	2
COc1ccc2c3c(n(C)c2c1)[C@H](CO)N(C(=O)Nc1ccccc1F)CC31CN(C(C)=O)C1	4	0	/
O=C(/C=C/c1ccc2ccccc2n1)c1cc(Br)ccc1O	-8	/	-2
C[C@H](CO)N1C[C@H](C)[C@@H](CN(C)C(=O)Nc2ccc3c(c2)OCO3)Oc2ccc(NC(=O)Cn3cnnn3)cc2CC1=O	24*	0	-2
Cc1noc(C)c1NC(=O)N(C)C[C@@H]1Oc2ccc(NC(=O)CCCCCC(=O)Nc3ccccc3N)cc2CC(=O)N([C@H](C)CO)C[C@@H]1C	-6	0	3
CCCC#Cc1ccc([C@H]2[C@H](CO)N3C(=O)CN(C(=O)Nc4cccc(F)c4)C[C@@H]23)cc1	-4	0	5
C[C@H](NC(=O)C[C@@H]1CC[C@@H]2[C@H](COc3ccc(NS(=O)(=O)c4ccc(Cl)cc4)cc3C(=O)N2C)O1)c1ccccc1	-5	0	0
C[C@H]1CCCCO[C@H](CN(C)C(=O)Nc2ccc(C(F)(F)F)cc2)[C@@H](C)CN([C@@H](C)CO)C(=O)c2cc(NC(=O)C3CCCCC3)ccc2O1	87*	0	3
COCC#Cc1ccc2c(c1)O[C@@H](CN(C)C(=O)c1ccccc1F)[C@H](C)CN([C@H](C)CO)S2(=O)=O	8	0	-3
COc1ccc(NC(=O)N(C)C[C@@H]2Oc3ccc(NC(=O)C4CC4)cc3CC(=O)N([C@H](C)CO)C[C@H]2C)cc1	3	0	-2
CNC[C@H]1Oc2ccc(NC(=O)C3CCCCC3)cc2CC(=O)N([C@@H](C)CO)C[C@@H]1C	-4	0	0
CNC[C@H]1Oc2ncc(Br)cc2C(=O)N([C@H](C)CO)C[C@H]1C	7	0	-4
O=C(N[C@H]1CC[C@@H](CCn2cc(C3(O)CCCC3)nn2)O[C@H]1CO)c1ccccc1F	1	-1	-1
CC(C)CN(CCCNC(=O)CC1Oc2ccccc2NC1=O)CC(C)C (stereo unspecified)	/	/	-3
CO[C@H]1CN(C)C(=O)c2cc(NC(=O)Nc3ccccc3F)ccc2OC[C@H](C)NC[C@H]1C	0	0	11
C[C@H](CO)N1C[C@H](C)[C@H](CN(C)C(=O)c2ccccc2F)Oc2cc(C#CCN(C)C)ccc2S1(=O)=O	16	0	-4
C[C@@H]1CN([C@H](C)CO)C(=O)c2cccc(NS(=O)(=O)c3cn(C)cn3)c2O[C@H]1CN(C)C(=O)Nc1ccc(C(F)(F)F)cc1	0	0	2
CC(C)c1ccccc1OCC(=O)Nc1ccc2[nH]ncc2c1	-3	/	18*
